Bioassay records: PubChem, several laboratories
Furin inhibitor = human furin inhibition; purified furin, fluorogenic substrate cleavage; P09958; AID 463115; inhibition, % at 20 µM or 30 µM; 220,000 tested, 0.061% active; in the data active = inhibition above about 25%
KLK5 inh = kallikrein 5 (human) inhibition. recombinant hK5, fluorogenic AMC substrate cleavage. inhibition, % at 5 µM. AID 873. 210,000 tested, 0.59% active;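 active = inhibition of 40% or more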
Thrombin inh = inhibitors of human thrombin | P00734 | alpha-thrombin, Boc-VPR-AMC fluorogenic substrate cleavage | inhibition, % at 5 µM | 220,000 tested, 0.26% active | AID 1046;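 active = inhibition at or above 40%; inactive = inhibition below 40%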
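System: Human alpha-thrombin protein | Medium: pH 7.5 Tris (50 mM) with NaCl 150 mM, Tween 20 0.05% | Times: Enzyme reaction carried out at room temperature | Detection: AMC fluorescence, 355/460 nm | Evaluation: Percent inhibition scaled between no-compound controls and no-enzyme blanks | Benchmarks: Enzyme without compound as high, wells lacking enzyme as low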
FXIa inh = blocks human coagulation factor XIa protease activity; P03951; purified FXIa, Boc-Glu-Ala-Arg-AMC fluorogenic substrate; inhibition, % at 5 µM; 220,000 tested, 0.14% active; AID 798;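 active = inhibition of at least 40%; inactive = inhibition below 40%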;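 note: fluorescence of freed AMC excited at 355 nm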
Target sequence (P03951 19-387 limits assumed): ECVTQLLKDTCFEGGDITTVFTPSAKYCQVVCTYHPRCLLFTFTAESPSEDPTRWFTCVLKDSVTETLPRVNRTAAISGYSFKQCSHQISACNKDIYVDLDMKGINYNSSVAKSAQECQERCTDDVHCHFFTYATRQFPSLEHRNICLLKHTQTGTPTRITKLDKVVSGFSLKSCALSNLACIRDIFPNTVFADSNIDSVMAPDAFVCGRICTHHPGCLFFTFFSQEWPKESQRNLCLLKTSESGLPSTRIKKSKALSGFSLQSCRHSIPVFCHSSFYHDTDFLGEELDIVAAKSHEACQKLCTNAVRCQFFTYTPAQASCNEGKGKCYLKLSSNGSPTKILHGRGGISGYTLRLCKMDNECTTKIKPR
Target sequence (P03951 388-625 limits assumed): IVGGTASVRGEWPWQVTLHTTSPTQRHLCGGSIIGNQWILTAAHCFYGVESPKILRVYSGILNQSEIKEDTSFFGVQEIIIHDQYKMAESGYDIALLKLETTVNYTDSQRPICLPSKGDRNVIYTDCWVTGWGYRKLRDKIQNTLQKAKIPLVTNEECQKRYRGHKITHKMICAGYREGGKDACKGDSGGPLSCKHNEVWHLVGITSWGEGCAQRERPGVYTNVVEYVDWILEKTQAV
FXIIa inh 1536 = blocks human coagulation factor XIIa protease activity; inhibition, % at 5 µM; 220,000 tested, 0.3% active; P00748; purified FXIIa, Boc-QGR-AMC fluorogenic substrate, 2 h; in the data active = inhibition above about 40%
A number is an active result; n = inactive; x = no result given. This is a sample that favours compounds with a hit; in the whole collection about 1.1% have one here.

SMILES | Furin inhibitor | KLK5 inh | Thrombin inh | FXIa inh | FXIIa inh 1536
Cc1ccccc1NC(=O)Nc1ccccc1Br | n | n | 47 | n | n
COc1cc(C(=O)O/N=C2/C=CC(=O)C(C)=C2C)cc(OC)c1OC | n | n | n | n | n
CCCCNC(=O)C1COc2ccccc2O1 (stereo not given) | n | n | n | n | n
O=C1NC(=Nc2cccc(O)c2)S/C1=C\c1cccnc1 | n | 66 | n | n | n
CC1(C)CN2C(=S)N(c3ccccc3)C(c3ccccc3)N2C1 (stereo not given) | n | n | n | n | n
Cc1cc(NS(=O)(=O)c2ccc(N3C(=O)C4C5C=CC(C5)C4C3=O)cc2)nc(C)n1 (stereo not given) | n | n | n | 67 | n
COc1ccc(-c2cc(-c3nnc(COC(=O)CC4CC5CCC4C5)o3)c3ccccc3n2)cc1OC (stereo not given) | n | n | n | n | 42
Cc1csc(NC(=O)Cc2c[nH]c3ccccc23)n1 | n | n | n | n | 40
C=CCOC(=O)C1=C(C)N=C2SCCC(=O)N2C1c1cccs1 (stereo not given) | n | n | n | n | 71
CCN(CC)C(=O)c1sc(NC(=O)Cc2ccccc2)c(C#N)c1C | n | 41 | n | n | n
C/C(=N/NS(=O)(=O)c1ccccc1)c1ccc(NC(=O)C2CC2)cc1 | n | x | n | n | n
COCCNCC(=O)Nc1nc(C)cs1 | n | n | n | 46 | 102
Cc1ccc2c(c1)c1c3n2CCCNC3CCC1 (stereo not given) | n | n | 41 | n | n
COc1cc(C(=O)O/N=C2\C=CC(=O)C=C2C)cc(OC)c1OC | n | n | n | n | 41
CCOC(=O)c1ccc(NC(=O)c2cc3c(s2)CCC3)cc1 | n | n | n | n | n
CC(=O)Nc1c(C(=O)O)[nH]c2ccccc12 | n | 72 | n | n | n
CC(CN1C(C)CCCC1C)OC(=O)c1ccccc1Cl (stereo not given) | n | n | n | n | n
c1ccc(-c2cnn3c(-c4ccccc4)c(-c4ccccc4)nc3n2)cc1 | n | n | n | n | n
CN(CC(=O)Nc1ccccc1C(F)(F)F)C(=O)COc1cccnc1[N+](=O)[O-] | n | n | n | n | n
COCCCNC(=O)CS(=O)(=O)Cc1nc(-c2cccc(OC)c2)oc1C | n | n | n | n | n
CC1(C)CC(=O)C(N=Nc2ccc(Br)cc2)=C(O)C1 | n | n | n | n | 75
CCn1nnnc1SCC(=O)Nc1ccc2c(c1)OCO2 | n | n | n | n | n
CCOC(=O)c1ccc(NC(=O)CSc2nc3sc(C(=O)O)c(C)c3c(=O)[nH]2)cc1 | n | n | n | n | n
CC1=C(C(=O)NCc2ccccn2)C2(CCC(C)CC2)OC1=O (stereo not given) | n | 115 | n | n | n
CCCCCCCCCC(=O)Nn1cnc2ccccc2c1=O | n | 70 | n | n | 52
SMILES | Furin inhibitor | KLK5 inh | Thrombin inh | FXIa inh | FXIIa inh 1536
Cc1cnc(NC(=O)Cc2c[nH]c3ccccc23)s1 | n | n | n | n | n
CCOC(=O)N1CCN(C(=O)CSCC(=O)Nc2nc(-c3ccc(OC)cc3)cs2)CC1 | n | n | n | n | n
CC(=O)NC1C(=O)N(C)c2ccc(Br)cc21 (stereo not given) | n | 45 | n | n | n
Cc1ccc2nc(/C(C#N)=C/c3cn[nH]c3-c3ccc(F)cc3)[nH]c2c1 | 28 | n | n | n | n
CCc1cc(-c2[nH]ncc2-c2nc3ccccc3n2C)c(O)cc1O | n | n | n | 75 | n
Cc1ccccc1NC(=O)C(=O)Nc1ccccc1C | n | n | n | n | n
COc1ccccc1NC(=O)c1sc(NC(=O)c2ccco2)c(C#N)c1C | n | n | n | n | n
O=c1[nH]ncn1-c1ccc(Br)cc1 | n | x | n | n | n
O=C(/C=C/c1cccs1)N1CCN(Cc2ccc3c(c2)OCO3)CC1 | n | n | n | n | n
CC(C)(C)c1oc(C(=O)O)cc1CN1CCOCC1 | n | n | n | n | n
O=C(Cn1c(-c2cscn2)nc2ccccc21)Nc1ccccc1F | n | 42 | n | n | n
Clc1ccc(C(c2nnnn2C2CCCC2)N2CCSCC2)cc1 (stereo not given) | n | n | n | n | n
CC1CCOC2(O1)C(=O)Nc1ccccc12 (stereo not given) | n | 41 | n | n | 67
COc1cccc(C(C)NC(=O)Nc2ccccc2Cl)c1 (stereo not given) | n | n | n | n | n
COc1cc(C(=O)OCC(C)=O)ccc1OCc1c(C)noc1C | n | 42 | x | 42 | n
